From ChEMBL document CHEMBL1806372, “Cytotoxic ring A-modified steroid analogues derived from Grundmann's ketone” (Eur J Med Chem, 2011)
The source made the active and inactive calls. The rule behind the calls is not given here.

Assays:
Format in all cases: functional
SK-MEL-2 = experiment: Growth inhibition of human SK-MEL-2 cells assessed as cell growth at 10^-5 M after 48 hrs by sulforhodamine B assay; settings: SK-MEL-2, 48 h, read-out: Activity
How it was run: (§1)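 NCI-60 single high-dose screen run under the NCI protocol. Cells were incubated with compound at 10^-5 M for 48 h. The end point was determined by sulforhodamine B protein staining. Results are reported as percent growth of treated cells relative to untreated control cells.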

LOX IMVI = experiment: Growth inhibition of human LOXIMVI cells assessed as cell growth at 10^-5 M after 48 hrs by sulforhodamine B assay; settings: read-out: Activity
How it was run: (§2)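 NCI 60-cell panel single high-dose screen: compound applied at 10^-5 M for 48 h, endpoint by sulforhodamine B protein-binding dye. Values reported as growth percent of treated cells relative to untreated control cells.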

SF-539 = experiment: Growth inhibition of human SF539 cells assessed as cell growth at 10^-5 M after 48 hrs by sulforhodamine B assay; settings: SF-539, 48 h, read-out: Activity; how it was run: as §1
NCI-H522 = experiment: Growth inhibition of human NCI-H522 cells assessed as cell growth at 10^-5 M after 48 hrs by sulforhodamine B assay; settings: NCI-H522, 48 h, read-out: Activity; how it was run: as §1
MDA-MB-468 = experiment: Growth inhibition of human MDA-MB-468 cells assessed as cell growth at 10^-5 M after 48 hrs by sulforhodamine B assay; settings: MDA-MB-468, 48 h, read-out: Activity; how it was run: as §1
SR = experiment: Growth inhibition of human SR cells assessed as cell growth at 10^-5 M after 48 hrs by sulforhodamine B assay; settings: read-out: Activity
How it was run: (§3)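 NCI 60-cell panel single-dose screen under the NCI protocol. Cells are exposed to compound at one concentration (10^-5 M) for 48 h. The end point is protein staining with sulforhodamine B. Each line is reported as percent growth of treated cells relative to untreated control cells.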

OVCAR-4 = experiment: Growth inhibition of human OVCAR4 cells assessed as cell growth at 10^-5 M after 48 hrs by sulforhodamine B assay; settings: OVCAR-4, 48 h, read-out: Activity; how it was run: as §1
A549 = experiment: Growth inhibition of human A549 cells assessed as cell growth at 10^-5 M after 48 hrs by sulforhodamine B assay; settings: A549, 48 h, read-out: Activity; how it was run: as §2
SN12C = experiment: Growth inhibition of human SN12C cells assessed as cell growth at 10^-5 M after 48 hrs by sulforhodamine B assay; settings: read-out: Activity; how it was run: as §3
786-0 = experiment: Growth inhibition of human 786-0 cells assessed as cell growth at 10^-5 M after 48 hrs by sulforhodamine B assay; settings: 786-0, 48 h, read-out: Activity; how it was run: as §2
NCI-H322M = experiment: Growth inhibition of human NCI-H322M cells assessed as cell growth at 10^-5 M after 48 hrs by sulforhodamine B assay; settings: read-out: Activity; how it was run: as §1
ACHN = experiment: Growth inhibition of human ACHN cells assessed as cell growth at 10^-5 M after 48 hrs by sulforhodamine B assay; settings: read-out: Activity; how it was run: as §2
EKVX = experiment: Growth inhibition of human EKVX cells assessed as cell growth at 10^-5 M after 48 hrs by sulforhodamine B assay; settings: read-out: Activity; how it was run: as §2
KM12 = experiment: Growth inhibition of human KM12 cells assessed as cell growth at 10^-5 M after 48 hrs by sulforhodamine B assay; settings: KM12, 48 h, read-out: Activity; how it was run: as §2
MOLT-4 = experiment: Growth inhibition of human MOLT4 cells assessed as cell growth at 10^-5 M after 48 hrs by sulforhodamine B assay; settings: MOLT-4, 48 h, read-out: Activity; how it was run: as §1
NCI-H23 = experiment: Growth inhibition of human NCI-H23 cells assessed as cell growth at 10^-5 M after 48 hrs by sulforhodamine B assay; settings: NCI-H23, 48 h, read-out: Activity; how it was run: as §1
DU-145 = experiment: Growth inhibition of human DU145 cells assessed as cell growth at 10^-5 M after 48 hrs by sulforhodamine B assay; settings: DU-145, 48 h, read-out: Activity; how it was run: as §2
HCT-15 = experiment: Growth inhibition of human HCT15 cells assessed as cell growth at 10^-5 M after 48 hrs by sulforhodamine B assay; settings: HCT-15, 48 h, read-out: Activity; how it was run: as §2
HOP-62 = experiment: Growth inhibition of human HOP62 cells assessed as cell growth at 10^-5 M after 48 hrs by sulforhodamine B assay; settings: HOP-62, 48 h, read-out: Activity; how it was run: as §2
A498 = experiment: Growth inhibition of human A498 cells assessed as cell growth at 10^-5 M after 48 hrs by sulforhodamine B assay; settings: A498, 48 h, read-out: Activity; how it was run: as §2
SK-MEL-5 = experiment: Growth inhibition of human SK-MEL-5 cells assessed as cell growth at 10^-5 M after 48 hrs by sulforhodamine B assay; settings: SK-MEL-5, 48 h, read-out: Activity; how it was run: as §3
HL-60(TB) = experiment: Growth inhibition of human HL-60(TB) cells assessed as cell growth at 10^-5 M after 48 hrs by sulforhodamine B assay; settings: HL-60, 48 h, read-out: Activity
How it was run: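 NCI single high-dose screen across the 60-cell panel (leukemia, melanoma, lung, colon, brain, breast, ovary, kidney, prostate), run per NCI protocol. Cells incubated with compound at 10^-5 M for 48 h. Sulforhodamine B protein-binding dye end point. Reported as growth percent of treated vs untreated control cells.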

OVCAR-3 = experiment: Growth inhibition of human OVCAR3 cells assessed as cell growth at 10^-5 M after 48 hrs by sulforhodamine B assay; settings: OVCAR-3, 48 h, read-out: Activity; how it was run: as §1
OVCAR-8 = experiment: Growth inhibition of human OVCAR8 cells assessed as cell growth at 10^-5 M after 48 hrs by sulforhodamine B assay; settings: OVCAR-8, 48 h, read-out: Activity; how it was run: as §1
Malme-3M = experiment: Growth inhibition of human MALME-3M cells assessed as cell growth at 10^-5 M after 48 hrs by sulforhodamine B assay; settings: read-out: Activity; how it was run: as §1
U-251 = experiment: Growth inhibition of human U251 cells assessed as cell growth at 10^-5 M after 48 hrs by sulforhodamine B assay; settings: U-251, 48 h, read-out: Activity; how it was run: as §3
SW-620 = experiment: Growth inhibition of human SW620 cells assessed as cell growth at 10^-5 M after 48 hrs by sulforhodamine B assay; settings: SW-620, 48 h, read-out: Activity; how it was run: as §3
SK-MEL-28 = experiment: Growth inhibition of human SK-MEL-28 cells assessed as cell growth at 10^-5 M after 48 hrs by sulforhodamine B assay; settings: SK-MEL-28, 48 h, read-out: Activity; how it was run: as §1
CCRF-CEM = experiment: Growth inhibition of human CCRF-CEM cells assessed as cell growth at 10^-5 M after 48 hrs by sulforhodamine B assay; settings: read-out: Activity; how it was run: as §2
[1] = Antifungal activity against Hyphopichia burtonii assessed as zone of inhibition at 5 uL and 28 degC after 36 hrs by disk diffusion method
How it was run: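 Agar disc diffusion with the test compound applied as a 1% (w/v) DMSO solution. Yeasts were grown on AC agar and Aspergillus niger on potato dextrose broth agar, each strain spread evenly. Plates were covered and kept 36 h at 28 °C, and the inhibition zone diameter was read in mm. Clotrimazole served as reference.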

Structure (SMILES) | growth at 10 µM (SK-MEL-2) [%] | growth at 10 µM (LOX IMVI) [%] | growth at 10 µM (SF-539) [%] | growth at 10 µM (NCI-H522) [%] | growth at 10 µM (MDA-MB-468) [%] | growth at 10 µM (SR) [%] | growth at 10 µM (OVCAR-4) [%] | growth at 10 µM (A549) [%] | growth at 10 µM (SN12C) [%] | growth at 10 µM (786-0) [%] | growth at 10 µM (NCI-H322M) [%] | growth at 10 µM (ACHN) [%] | growth at 10 µM (EKVX) [%] | growth at 10 µM (KM12) [%] | growth at 10 µM (MOLT-4) [%] | growth at 10 µM (NCI-H23) [%] | growth at 10 µM (DU-145) [%] | growth at 10 µM (HCT-15) [%] | growth at 10 µM (HOP-62) [%] | growth at 10 µM (A498) [%] | further results
CC(C)CCC[C@@H](C)[C@H]1CC[C@H]2[C@@H]3CCN4C(=O)CCC(=O)N4[C@@H]3CC[C@]12C | 114 | 84.5 | 104 | 80.2 | 122 | 79.7 | 103 | 84.1 | 88 | 83.8 | 117 | 90 | 83.3 | 105 | 87.2 | 87 | 100 | 106 | 87.7 | 89.2 | growth at 10 µM (SK-MEL-5): 96.4%; growth at 10 µM (HL-60(TB)): 72%; growth at 10 µM (OVCAR-3): 104%; growth at 10 µM (OVCAR-8): 93.5%; growth at 10 µM (Malme-3M): 95.6%; growth at 10 µM (U-251): 106%; growth at 10 µM (SW-620): 93.2%; growth at 10 µM (SK-MEL-28): 76.4%; growth at 10 µM (CCRF-CEM): 87.4%; inhibition zone (IZ) [1]: 15 mm
CC(C)CCC[C@@H](C)[C@H]1CC[C@H]2C3=CCn4c(=O)ccc(=O)n4[C@@H]3CC[C@]12C | -93 | -89.5 | -96.8 | -66.1 | -49 | -34.6 | -32.4 | -79.3 | -97.7 | -100 | -55.3 | -95.1 | -82.2 | -65.5 | -23.6 | -55.4 | -93.7 | -63.7 | -93.3 | -94.8 | growth at 10 µM (SK-MEL-5): -79.3%; growth at 10 µM (HL-60(TB)): -43.3%; growth at 10 µM (OVCAR-3): -96.5%; growth at 10 µM (OVCAR-8): -39.7%; growth at 10 µM (Malme-3M): -98%; growth at 10 µM (U-251): -96.9%; growth at 10 µM (SW-620): -91.6%; growth at 10 µM (SK-MEL-28): -100%; growth at 10 µM (CCRF-CEM): -2.44%; inhibition zone (IZ) [1]: 10 mm
CC(C)CCC[C@@H](C)[C@H]1CC[C@H]2C3=CC[C@@H]4C(=O)C=CC(=O)[C@@H]4[C@@H]3CC[C@]12C | 41.9 | -43.4 | 38.2 | -46.1 | 2.69 | 13.2 | -9.33 | 8.75 | 20.1 | -5.66 | 42.6 | 4.54 | -10 | -10.1 | 10.4 | 8.4 | 26.6 | 11.3 | 12.1 | -6.21 | growth at 10 µM (SK-MEL-5): -3.37%; growth at 10 µM (HL-60(TB)): -5.46%; growth at 10 µM (OVCAR-3): 2.72%; growth at 10 µM (OVCAR-8): 0.17%; growth at 10 µM (Malme-3M): 17.5%; growth at 10 µM (U-251): 11.5%; growth at 10 µM (SW-620): 20.4%; growth at 10 µM (SK-MEL-28): -48.5%; growth at 10 µM (CCRF-CEM): 17%; diameter of the inhibition zone (DIZ) [1]: inactive
